Assay results reported in ChEMBL document CHEMBL1141374 (J Med Chem, 2007).

How the values were obtained:
[1] = Cytotoxicity against P-glycoprotein-overexpressing KB-V1 cell line; type: cell-based; conditions: Homo sapiens
In short: (§1)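 Log-phase cells were diluted to 20 000–30 000 cells/mL, seeded, and left to attach overnight. They were then exposed to compounds at 10^–5–10^–12 M for 72 h at 37 °C in 5% CO2. Viable cells were measured by MTT, with absorbance read at 595 nm. Each compound ran in triplicate in at least three independent assays. IC50 came from nonlinear regression, and average values were reported.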

Tubulin = assay: Inhibition of tubulin polymerization; type: protein-complex assay, Homo sapiens
In short: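 Kit-based assay run per the manufacturer's instructions. Tubulin (>99% pure, 3 mg/mL) in G-PEM buffer, in a prewarmed plate with compound at 0.03–30 μM. OD340 nm read every 60 s at 37 °C for 1 h.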

CCRF-CEM = assay: Growth inhibition in CCRF-CEM cells; type: functional; conditions: Homo sapiens
HL-60 = assay: Growth inhibition in HL60 cells; type: functional; conditions: Homo sapiens
K562 = assay: Growth inhibition in K562 cells; type: functional; conditions: Homo sapiens
A549 = assay: Growth inhibition in A549 cells; type: functional; conditions: Homo sapiens
EKVX = assay: Growth inhibition in EKVX cells; type: functional; conditions: Homo sapiens
HOP-62 = assay: Growth inhibition in HOP62 cells; type: functional; conditions: Homo sapiens
HOP-92 = assay: Growth inhibition in HOP92 cells; type: functional; conditions: Homo sapiens
NCI-H226 = assay: Growth inhibition in NCI-H226 cells; type: functional; conditions: Homo sapiens
NCI-H23 = assay: Growth inhibition in NCI-H23 cells; type: functional; conditions: Homo sapiens
NCI-H322M = assay: Growth inhibition in NCI-H322M cells; type: functional; conditions: Homo sapiens
NCI-H460 = assay: Growth inhibition in NCI-H460 cells; type: functional; conditions: Homo sapiens
NCI-H522 = assay: Growth inhibition in NCI-H522 cells; type: functional; conditions: Homo sapiens
COLO 205 = assay: Growth inhibition in COLO205 cells; type: functional; conditions: Homo sapiens
HCC 2998 = assay: Growth inhibition in HCC2998 cells; type: functional; conditions: Homo sapiens
[2] = Growth inhibition in HCC116 cells; type: functional; conditions: Homo sapiens
[3] = Growth inhibition in HCC15 cells; type: functional; conditions: Homo sapiens
HT-29 = assay: Growth inhibition in HT29 cells; type: functional; conditions: Homo sapiens
KM12 = assay: Growth inhibition in KM12 cells; type: functional; conditions: Homo sapiens
SW-620 = assay: Growth inhibition in SW620 cells; type: functional; conditions: Homo sapiens
SF-268 = assay: Growth inhibition in SF268 cells; type: functional; conditions: Homo sapiens
SF-295 = assay: Growth inhibition in SF295 cells; type: functional; conditions: Homo sapiens
SF-539 = assay: Growth inhibition in SF539 cells; type: functional; conditions: Homo sapiens
SNB-19 = assay: Growth inhibition in SNB19 cells; type: functional; conditions: Homo sapiens
SNB-75 = assay: Growth inhibition in SNB75 cells; type: functional; conditions: Homo sapiens
U-251 = assay: Growth inhibition in U251cells; type: functional; conditions: Homo sapiens
LOX IMVI = assay: Growth inhibition in LOX IMVI cells; type: functional; conditions: Homo sapiens
M14 = assay: Growth inhibition in M14 cells; type: functional; conditions: Homo sapiens
SK-MEL-2 = assay: Growth inhibition in SK-MEL-2 cells; type: functional; conditions: Homo sapiens
SK-MEL-28 = assay: Growth inhibition in SK-MEL-28 cells; type: functional; conditions: Homo sapiens
SK-MEL-5 = assay: Growth inhibition in SK-MEL-5 cells; type: functional; conditions: Homo sapiens
UACC-257 = assay: Growth inhibition in UACC257 cells; type: functional; conditions: Homo sapiens
UACC-62 = assay: Growth inhibition in UACC62 cells; type: functional; conditions: Homo sapiens
IGROV-1 = assay: Growth inhibition in IGROV1 cells; type: functional; conditions: Homo sapiens
OVCAR-3 = assay: Growth inhibition in OVCAR-3 cells; type: functional; conditions: Homo sapiens
OVCAR-4 = assay: Growth inhibition in OVCAR4 cells; type: functional; conditions: Homo sapiens
OVCAR-5 = assay: Growth inhibition in OVCAR5 cells; type: functional; conditions: Homo sapiens
OVCAR-8 = assay: Growth inhibition in OVCAR8 cells; type: functional; conditions: Homo sapiens
SK-OV-3 = assay: Growth inhibition in SKOV3 cells; type: functional; conditions: Homo sapiens
RXF 393 = assay: Growth inhibition in RXF393 cells; type: functional; conditions: Homo sapiens
SN12C = assay: Growth inhibition in SN12C cells; type: functional; conditions: Homo sapiens
786-0 = assay: Growth inhibition in 786-0 cells; type: functional; conditions: Homo sapiens
A498 = assay: Growth inhibition in A498 cells; type: functional; conditions: Homo sapiens
ACHN = assay: Growth inhibition in ACHN cells; type: functional; conditions: Homo sapiens
CAKI-1 = assay: Growth inhibition in CAK1-1 cells; type: functional; conditions: Homo sapiens
TK-10 = assay: Growth inhibition in TK10 cells; type: functional; conditions: Homo sapiens
UO-31 = assay: Growth inhibition in UO31 cells; type: functional; conditions: Homo sapiens
PC-3 = assay: Growth inhibition in PC3 cells; type: functional; conditions: Homo sapiens
DU-145 = assay: Growth inhibition in DU145 cells; type: functional; conditions: Homo sapiens
MCF7 = assay: Growth inhibition in MCF7 cells; type: functional; conditions: Homo sapiens
NCI/ADR-RES = assay: Growth inhibition in NCI/ADR-RES cells; type: functional; conditions: Homo sapiens
[4] = Growth inhibition in MDA-MB-231/ATCC cells; type: functional; conditions: Homo sapiens
[5] = Growth inhibition in HS 578T cells; type: functional; conditions: Homo sapiens
MDA-MB-435 = assay: Growth inhibition in MDA-MB-435 cells; type: functional; conditions: Homo sapiens
BT-549 = assay: Growth inhibition in BT549 cells; type: functional; conditions: Homo sapiens
T47D = assay: Growth inhibition in T47D cells; type: functional; conditions: Homo sapiens
HCT-116 = assay: Cytotoxicity against HCT116 cell line; type: cell-based; conditions: Homo sapiens; in short: as §1
ZR-75-1 = assay: Cytotoxicity against ZR-75-1 cell line; type: cell-based; conditions: Homo sapiens; in short: as §1
HeLa = assay: Cytotoxicity against HeLa cell line; type: cell-based; conditions: Homo sapiens; in short: as §1
[6] = Cytotoxicity against KB-3-1 cell line; type: cell-based; conditions: Homo sapiens; in short: as §1

IC50 (Tubulin): 3 µM
GI50 (CCRF-CEM): 0.0324 µM
GI50 (HL-60): 0.0417 µM
GI50 (K562): 0.0148 µM
GI50 (A549): 0.0372 µM
GI50 (NCI-H226): 85.1 µM
GI50 (NCI-H23): 0.0457 µM
GI50 (NCI-H322M): < 0.01 µM
GI50 (NCI-H460): 0.0331 µM
GI50 (NCI-H522): < 0.01 µM
GI50 (COLO 205): 0.0288 µM
GI50 (HCC 2998): 0.024 µM
GI50 (HT-29): 0.0229 µM
GI50 (SW-620): 0.0339 µM
GI50 (U-251): 0.0331 µM
GI50 (SK-MEL-2): 0.166 µM
GI50 (SK-MEL-28): < 0.01 µM
GI50 (SK-MEL-5): 0.0141 µM
GI50 (OVCAR-3): < 0.01 µM
GI50 (OVCAR-4): 1.05 µM
GI50 (OVCAR-5): 0.0479 µM
GI50 (OVCAR-8): 0.0427 µM
GI50 (SK-OV-3): 0.0316 µM
GI50 (786-0): 0.0324 µM
GI50 (ACHN): 0.0347 µM
GI50 (PC-3): 0.0195 µM
GI50 (DU-145): < 0.01 µM
GI50 (MCF7): 0.0437 µM
GI50 (MDA-MB-435): < 0.01 µM
GI50 (BT-549): 0.0372 µM
GI50 (T47D): 0.0447 µM
Structure (SMILES): COc1cc(-c2nncn2-c2ccc3c(ccn3C)c2)cc(OC)c1OC
IC50 [1]: 0.0208 µM
GI50 (EKVX): < 0.01 µM
GI50 (HOP-62): 0.0186 µM
GI50 (HOP-92): 0.0832 µM
GI50 [2]: 0.0309 µM
GI50 [3]: 0.0355 µM
GI50 (KM12): < 0.01 µM
GI50 (SF-268): < 0.01 µM
GI50 (SF-295): < 0.01 µM
GI50 (SF-539): < 0.01 µM
GI50 (SNB-19): 0.0447 µM
GI50 (SNB-75): 0.0129 µM
GI50 (LOX IMVI): 0.0562 µM
GI50 (M14): 0.0186 µM
GI50 (UACC-257): 0.245 µM
GI50 (UACC-62): < 0.01 µM
GI50 (IGROV-1): 0.0355 µM
GI50 (RXF 393): < 0.01 µM
GI50 (SN12C): 0.0631 µM
GI50 (A498): 0.0158 µM
GI50 (CAKI-1): < 0.01 µM
GI50 (TK-10): < 0.01 µM
GI50 (UO-31): 0.0324 µM
GI50 (NCI/ADR-RES): 0.0209 µM
GI50 [4]: 0.0309 µM
GI50 [5]: 0.0162 µM
IC50 (HCT-116): 0.00739 µM
IC50 (ZR-75-1): 0.0238 µM
IC50 (HeLa): 0.00873 µM
IC50 [6]: 0.0099 µM
